Hits are enriched below; roughly 6.6% of the tested compounds scored in any of these assays.
H69AR growth 86K: growth inhibitors of human H69AR lung tumor cells; H69AR lung tumor viability, ATP luminescence, 72 h; active compounds read low; viability, % at 10 µM; hit rate 6% among 85,000;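 active = viability at or below 40%; inactive = viability above 40%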;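 also: multidrug resistant small cell line overexpressing MRP-1 efflux transporter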
Jurkat viability: cytotoxicity toward Jurkat cells | Jurkat E6.1 viability, ATP luminescence, 48 h | inhibition, % at 4 µM | hit rate 1.2% among 56,000 | AID 463;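 active = inhibition above the mean inhibition of all tested compounds plus 3 SD, cut at about 28% in these data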
Fibroblast inh: blocks proliferation of human lung fibroblasts | LL 47 human lung fibroblast viability, ATP luminescence; active compounds read low | viability, % at 10 µM | hit rate 1.1% among 85,000;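 active = viability at or below 50% in the single dose screen; inactive = viability above 50%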;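 also: compound exposure lasted 72 h before the ATP readout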
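material = human LL 47 lung fibroblast cells | dosing = compounds added from tenfold dosing solution, 0.1% DMSO final | timing = overnight cell rest, 72 h compound treatment at 37 °C | measured by = CellTiter-Glo luminescence measuring cellular ATP | evaluation = % viability versus median cells-only luminescence | control set = cell-only wells, no compound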
HUVEC inhibit: inhibitors of human endothelial cell proliferation; AID 648; viability, % at 10 µM (by protocol); hit rate 1.1% among 86,000; HUVEC proliferation, CellTiter-Glo luminescence, 72 h; active compounds read low;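 active = viability at or below 30%; inactive = viability above 30%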
Large screens that a line does not name were inactive.

Cc1c(/C=N/O)c2ccccc2n1C	none (no result: Jurkat viability)
Cc1[nH]c2c(Cl)cccc2c1CCN	H69AR growth 86K 22
CCN(CC)CCNC(=O)c1c(O)c2ccccc2n(Cc2ccccc2)c1=O	H69AR growth 86K 27 (no result: Jurkat viability)
CCCC1(CCC)C(=O)NC(=NCc2ccccc2)NC1=O	H69AR growth 86K 29
CCCC1(CCC)C(=O)NC(=Nc2ccccc2)NC1=O	none (no result: Jurkat viability)
CCCNS(=O)(=O)c1ccc(OCC(=O)N2CCN(Cc3ccc4c(c3)OCO4)CC2)cc1	Jurkat viability 31
C=CCn1c(O)c(C=NCCCOc2ccc(CC)cc2)c(=O)[nH]c1=S	H69AR growth 86K 31 (no result: Jurkat viability)
CCCCn1c(O)c(C(CC)=Nc2ccc(OC)cc2OC)c(=O)[nH]c1=O	H69AR growth 86K 34 (no result: Jurkat viability)
CCC(=NCCc1c[nH]c2ccccc12)c1c(O)n(C)c(=O)n(C)c1=O	none (no result: Jurkat viability)
S=C1NCCN1	none (no result: Jurkat viability)
CNP(=S)(NC)OCCOc1ccc(OC)cc1	none
CC(C)CCP(=O)(O)c1ccccc1	none (no result: Jurkat viability)
CCN1/C(=C\C=C\C2=[N+](CC)c3ccccc3C2(C)C)C(C)(C)c2ccccc21	H69AR growth 86K 0.2, Fibroblast inh 8.7, HUVEC inhibit 22 (no result: Jurkat viability)
CCN(CC)c1ccc(N=Cc2c(O)n(Cc3ccccc3)c(=O)[nH]c2=O)cc1	H69AR growth 86K 17 (no result: Jurkat viability)
CCOc1ccccc1-n1c(O)c(C=Nc2ccc(N(CC)CC)cc2)c(=O)[nH]c1=O	H69AR growth 86K 19 (no result: Jurkat viability)
C=CCn1c(O)c(C(C)=Nc2ccc(N(CC)CC)cc2)c(=O)[nH]c1=O	H69AR growth 86K 20
CCCCn1c(O)c(C(CC)=NC(C)c2ccccc2)c(=O)[nH]c1=O (stereo not drawn)	H69AR growth 86K 17 (no result: Jurkat viability)
O=c1c2ccccc2nc(N2CCCC2)n1-c1ccc(Cl)cc1	none
Cc1ccccc1OCCN=Cc1c(O)n(C)c(=O)n(C)c1=O	none (no result: Jurkat viability)
CN1CCN(C(=O)OC2c3nccnc3C(=O)N2c2ccc(Cl)cn2)CC1 (stereo not drawn)	none
O=C(c1cc2c(s1)-c1ccccc1OC2)N1CCC2(CC1)OCCO2	Jurkat viability 38 (no result: H69AR growth 86K, Fibroblast inh, HUVEC inhibit)
O=c1[nH]c(=O)n(C2CCCCCC2)c(O)c1C=NC1CCN(Cc2ccccc2)CC1	H69AR growth 86K 35
CCOC(=O)C1=C(N)Oc2cc(C)oc(=O)c2C12C(=O)N1c3c(cc(OC)cc32)C(C)=CC1(C)C (stereo not drawn)	H69AR growth 86K 31
CC12CN3CN(C1)CC(c1ccccc1)(C3)C2=O	none (no result: Jurkat viability)
O=C(c1ccc2c(c1)ncn2C1CCCCCC1)N1CCC2(CC1)OCCO2	H69AR growth 86K 28
CCOC(=O)C1=C(N)Oc2cc(C)oc(=O)c2C12C(=O)N1c3c(cccc32)C(C)=CC1(C)C (stereo not drawn)	none
O=C(Nc1ccc(Cl)cc1)Nc1nccs1	H69AR growth 86K 29 (no result: Jurkat viability)
C=CCn1c(O)c(C(CC)=NC(C)c2ccccc2)c(=O)[nH]c1=O (stereo not drawn)	none (no result: Jurkat viability)
CCOc1cccc(OCC)c2c(C)[n+](CC3CCCO3)c(C)c1-2 (stereo not drawn)	H69AR growth 86K 32 (no result: Jurkat viability)
CCN(CC)CCCNC(=O)c1c(O)c2ccccc2n(Cc2ccccc2)c1=O	H69AR growth 86K 9.1 (no result: Jurkat viability)
O=c1[nH]c(=O)n(Cc2ccco2)c(O)c1C=NC1CC1	none
Cc1cccc(C)c1NC(=O)CN(C)CC(=O)Nc1ccc(C#N)c(Cl)c1	none (no result: Jurkat viability)
COCCn1c(-c2ccccc2)cc(C(=O)O)c1C	none (no result: Jurkat viability)
O=C(CCN1C(=O)COc2ccccc21)N1CCC2(CC1)OCCO2	none
CCc1nc2ccccc2c(=O)n1-c1ccc2ccccc2c1	H69AR growth 86K 31 (no result: Jurkat viability)
CC1CCC(C(=O)NC(C(=O)N2CCC3(CC2)OCCO3)C(C)C)CC1 (stereo not drawn)	none
CC(=O)[C@@]1(O)CC[C@H]2[C@@H]3CC=C4C[C@@H](O)CC[C@]4(C)[C@H]3CC[C@@]21C	none (no result: Jurkat viability)
CC(Cc1ccccc1)[n+]1cc(/N=C(\[O-])Nc2ccccc2)on1 (stereo not drawn)	none (no result: Jurkat viability)
O=c1c2ccccc2nc(-c2ccoc2)n1-c1ccccc1Cl	H69AR growth 86K 34 (no result: Jurkat viability)
CCOP(=S)(OCC)SCC(=O)NC(C)(CC)C(=O)O (stereo not drawn)	none (no result: Jurkat viability)
Clc1ccc(COC(Cn2ccnc2)c2ccc(Cl)cc2Cl)c(Cl)c1 (stereo not drawn)	H69AR growth 86K 2.3 (no result: Jurkat viability)
O=c1[nH]c(=S)n(Cc2ccc(F)cc2)c(O)c1C=NCc1cccnc1	none (no result: Jurkat viability)
Clc1cnc(Oc2ccc(Oc3ncc(Cl)cc3Cl)cc2)c(Cl)c1	none (no result: Jurkat viability)
CCn1nc(-c2cccs2)nc2c(=O)n(C)c(=O)nc1-2	Jurkat viability 36 (no result: H69AR growth 86K, Fibroblast inh, HUVEC inhibit)
Cc1nc2cc(C(=O)N3CCC4(CC3)OCCO4)ccc2n1-c1cccc(F)c1	none
CCCCn1c(O)c(C(C)=NC(C)c2ccccc2)c(=O)[nH]c1=O (stereo not drawn)	H69AR growth 86K 28
Cc1nn(C)cc1/C=C1/CC2C3CC=C4CC(O)CCC4(C)C3CCC2(C)C1=O (stereo not drawn)	H69AR growth 86K 9.0 (no result: Jurkat viability)
CCCc1nc2ccccc2c(=O)n1-c1ccc(OC)cc1	none (no result: Jurkat viability)
CN1CCC(N(C)c2nc(-c3ccccc3)nc3ccccc23)CC1	H69AR growth 86K 27
CCCNS(=O)(=O)c1ccc(OCC(=O)N2CCN(C)CC2)cc1	none (no result: Jurkat viability)

Screening data as filed in PubChem.
